What is called IC50 is the concentration at which inhibition is half-maximal. As usually defined, the Ki is a measure of affinity in units of concentration, obtained from inhibition or displacement. Read a low Ki as tighter binding.

Here are results for 18 molecules from ChEMBL document CHEMBL2021918, “Discovery of S-444823, a potent CB1/CB2 dual agonist as an antipruritic agent” (Bioorg Med Chem Lett, 2012).

The test system of data set [1] is Mus musculus. Nature of the data set: Toxicity in mouse assessed as catalepsy at 0.1 to 1 mg/kg, iv measured at 15 mins post compound administration. Set-up: dose 0.1-1 mg/kg, route intravenous. It counts as organism-based. To be noted: in vivo, 0.25 h. Put shortly: (§1)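 ICR mice, n = 3 per dose, given compound iv in tail vein at 0.1 and 1.0 mg/kg, dissolved in MDAA and PEG solution. Behaviour observed 15 min post-dose and scored: 5 tonic convulsion, 4 catalepsy, 3 prone position/sedation, 2 crawling, 1 decreased locomotion, 0 normal.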

The subject of data set [2] is Mus musculus. The data set can be described thus: Toxicity in mouse assessed as sedation at 0.1 to 1 mg/kg, iv measured at 15 mins post compound administration. It counts as organism-based. Set-up: dose 0.1-1 mg/kg, route intravenous. To be noted: in vivo, 0.25 h. Put shortly:
as §1

In data set [3] the target is T1, Cannabinoid receptor 2 (Homo sapiens, UniProt P34972). The data set can be described thus: Agonist activity at human CB2 receptor expressed in CHO cells assessed as inhibition of forskolin-induced cAMP levels after 20 mins. The format is functional, cell-based. The method in brief:
(§2)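 hCB2-expressing CHO cells in 24-well plates, exposed to compounds 20 min at 37 °C in Hanks'/20 mM HEPES buffer with 0.1 mM IBMX, 0.2 mM Ro20-1724, 0.1% BSA; forskolin 4 µM then added for 45 min at 37 °C; cellular cAMP quantified by kit.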
Background: Changes in cAMP serve as a functional read-out for many G protein-coupled receptors.

The target of data set [4] is T2, Cannabinoid receptor 1 (Homo sapiens, UniProt P21554). Nature of the data set: Agonist activity at human CB1 receptor expressed in CHO cells assessed as inhibition of forskolin-induced cAMP levels after 20 mins. The format is functional, cell-based.
T2 sequence (P21554 whole entry): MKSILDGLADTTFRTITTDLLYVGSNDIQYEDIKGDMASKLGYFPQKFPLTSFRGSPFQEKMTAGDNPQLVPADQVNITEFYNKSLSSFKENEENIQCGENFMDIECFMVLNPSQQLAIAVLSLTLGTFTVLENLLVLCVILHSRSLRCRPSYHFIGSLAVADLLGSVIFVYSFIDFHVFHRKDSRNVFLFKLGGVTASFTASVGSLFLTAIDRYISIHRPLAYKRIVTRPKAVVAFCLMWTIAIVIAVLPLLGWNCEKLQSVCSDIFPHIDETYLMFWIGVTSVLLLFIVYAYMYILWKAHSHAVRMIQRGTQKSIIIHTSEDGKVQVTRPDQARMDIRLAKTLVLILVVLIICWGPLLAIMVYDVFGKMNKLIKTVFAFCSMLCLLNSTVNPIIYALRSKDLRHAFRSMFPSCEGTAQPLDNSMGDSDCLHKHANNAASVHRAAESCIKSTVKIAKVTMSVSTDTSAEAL
Data set [5] addresses T1, Cannabinoid receptor 2. The data set can be described thus: Displacement of [3H]CP55940 from human CB2 receptor membrane fractions. The method in brief: (§3)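 Membranes from confluent recombinant hCB1 or hCB2 cells: sonicated on ice in 20 mM Tris–HCl pH 7.4, 2 mM EDTA, 0.25 M sucrose with protease inhibitor; spun 3000 rpm 10 min, then supernatant 100,000 g 60 min at 4 °C; pellets stored at −80 °C. Radioligand [3H]-CP55940; its Kd per membrane set by Scatchard analysis.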
On the technique in general: Loss of bound radioactivity is the signal in a displacement assay; it reports binding, not function.

In data set [6] the target is T2, Cannabinoid receptor 1. The data set can be described thus: Displacement of [3H]CP55940 from human CB1 receptor membrane fractions. The method in brief:
as §3

In data set [7] the target is T1, Cannabinoid receptor 2. Nature of the data set: Partial agonist activity at human CB2 receptor expressed in CHO cells assessed as inhibition of forskolin-induced cAMP levels after 20 mins. The format is functional, cell-based. Put shortly: as §2
Data set [8] has as its target T2, Cannabinoid receptor 1. Nature of the data set: Partial agonist activity at human CB1 receptor expressed in CHO cells assessed as inhibition of forskolin-induced cAMP levels after 20 mins. It counts as functional, cell-based.
The species entered for data set [9] is Mus musculus. The data set can be described thus: Antipruritic activity against Crj:CD-1 ICR mouse assessed as inhibition of Compound 48/80-induced scratching behaviour at 1 % compound painted on shaven back 15 mins before challenge measured for 30 mins relative to control. It counts as functional.

Calls of active or inactive are those of the source. No cut-off for these calls is given here.

T1 sequence (P34972 whole entry): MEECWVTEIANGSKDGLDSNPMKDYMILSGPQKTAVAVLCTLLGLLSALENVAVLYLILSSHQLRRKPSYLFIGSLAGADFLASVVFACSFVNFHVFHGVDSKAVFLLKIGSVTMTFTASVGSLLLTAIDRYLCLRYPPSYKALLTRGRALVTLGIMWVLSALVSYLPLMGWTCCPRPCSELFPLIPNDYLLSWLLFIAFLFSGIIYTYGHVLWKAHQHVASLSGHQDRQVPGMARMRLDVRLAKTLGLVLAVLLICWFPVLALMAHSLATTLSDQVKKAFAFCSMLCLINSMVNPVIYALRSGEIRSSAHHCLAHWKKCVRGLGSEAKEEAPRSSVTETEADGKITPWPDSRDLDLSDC

Turning to `O=C(O)CCc1csc(NC(=O)c2cc3c(n(CC4CCCCC4)c2=O)CCCCCC3)n1`, the Activity entry in data set [1] and in data set [2] was “Non-toxic” in each case.
Regarding `O=C(O)c1ccc(NC(=O)c2cc3c(n(CC4CCCCC4)c2=O)CCCCCC3)cc1`, the half-maximal inhibitory concentration (IC50) in data set [3] turned out to be 38 nM; in [4], 291 nM. Also, the Ki in data set [5] is 107 nM; in [6] it was 370 nM.
As for `O=C(O)Cc1ccc(NC(=O)c2cc3c(n(CC4CCCCC4)c2=O)CCCCCC3)cc1`, the IC50 in data set [3] is 96 nM; in [4] it was above 2000 nM. The Ki was 74 nM in data set [5] and 3990 nM in data set [6].
The corresponding values for `O=C(O)Cc1cccc(NC(=O)c2cc3c(n(CC4CCCCC4)c2=O)CCCCCC3)c1` are 180 nM, 997 nM, 120 nM and 2880 nM.
On to `O=C(O)c1ccc(CNC(=O)c2cc3c(n(CC4CCCCC4)c2=O)CCCCCC3)cc1`, for which the affinity in [5] corresponds to a Ki of 923 nM.
For the molecule `O=C(N[C@H](C(=O)O)c1ccccc1)c1cc2c(n(CC3CCCCC3)c1=O)CCCCCC2`, the outcome in data set [7] and in data set [8] was Active. Besides, the IC50 in data set [4] is above 2000 nM. The same molecule came in with a Ki in data set [5] of 1.2 nM.
Take `O=C(N[C@@H](C(=O)O)c1ccccc1)c1cc2c(n(CC3CCCCC3)c1=O)CCCCCC2`: the IC50 in [3] was 4.4 nM; in data set [4], above 2000 nM. In addition, the result in data set [7] and in data set [8] was Active. Further, the Ki in data set [5] was determined as 3 nM; in [6] it was 69 nM.
For the molecule `O=C(O)c1ccccc1NC(=O)c1cc2c(n(CC3CCCCC3)c1=O)CCCCCC2`, the half-inhibitory concentration (IC50) was 167 nM in data set [3] and 657 nM in data set [4]. Further, the results for the Ki in [5] and in data set [6] were 181 nM and 2530 nM, respectively.
As for `O=C(O)c1csc(NC(=O)c2cc3c(n(CC4CCCCC4)c2=O)CCCCCC3)n1`, the IC50 in [4] was above 2000 nM. Moreover, the Ki in data set [5] and in data set [6] was above 5000 nM in each case.
`O=C(O)c1cccc(NC(=O)c2cc3c(n(CC4CCCCC4)c2=O)CCCCCC3)c1`: the IC50 was 268 nM in [3] and 611 nM in [4]. Besides, the values for the Ki in [5] and in [6] were 614 nM and 1560 nM, respectively.
The corresponding values for `O=C(N[C@@H](Cc1ccccc1)C(=O)O)c1cc2c(n(CC3CCCCC3)c1=O)CCCCCC2` are 126 nM, 297 nM, 33 nM and 738 nM.
Turning to `CC(C)[C@H](NC(=O)c1cc2c(n(CC3CCCCC3)c1=O)CCCCCC2)C(=O)O`, the Ki in data set [5] was 116 nM; in [6] it was 1880 nM.
Regarding `O=C(O)Cc1csc(NC(=O)c2cc3c(n(CC4CCCCC4)c2=O)CCCCCC3)n1`, in data set [9], the “inhibition (INH)” value is on record as 109%. Also, the Activity result in [1] and in data set [2] was “Non-toxic” each time.
With `O=C(N[C@H](C(=O)O)C1CCCCC1)c1cc2c(n(CC3CCCCC3)c1=O)CCCCCC2`, the IC50 in data set [3] is 51 nM; in data set [4] it was above 2000 nM. The figures for the Ki in [5] and in data set [6] were 111 nM and 3060 nM, respectively.
Consider `O=C(O)Cc1cnc(NC(=O)c2cc3c(n(CC4CCCCC4)c2=O)CCCCCC3)s1`, for which the figures for the IC50 in [3] and in [4] were 3.5 nM and 23 nM, respectively. In addition, the result in [7] and in [8] was Active. Further, the Ki in data set [5] came out at 4.6 nM; in data set [6], 235 nM.
On to `O=C(O)Cc1ccccc1NC(=O)c1cc2c(n(CC3CCCCC3)c1=O)CCCCCC2`, for which the Ki in [5] was determined as 46 nM; in [6], 548 nM.
`O=C(O)c1cnc(NC(=O)c2cc3c(n(CC4CCCCC4)c2=O)CCCCCC3)s1`: the figures for the IC50 in data set [3] and in [4] were 800 nM and above 2000 nM, respectively. Also, the figures for the Ki in [5] and in data set [6] were 885 nM and above 5000 nM, respectively.
Consider `CC(C)(NC(=O)c1cc2c(n(CC3CCCCC3)c1=O)CCCCCC2)C(=O)O`, for which the Ki in data set [5] turned out to be 349 nM; in data set [6], 1350 nM.
